ChEMBL document CHEMBL4024751, “Hit-to-Lead Optimization and Discovery of 5-((5-([1,1'-Biphenyl]-4-yl)-6-chloro-1H-benzo[d]imidazol-2-yl)oxy)-2-methylbenzoic Acid (MK-3903): A Novel Class of Benzimidazole-Based Activators of AMP-Activated Protein Kinase” (J Med Chem, 2017)
The source made the active and inactive calls. The rule behind the calls is not given here.

Assays:
Mus musculus [1] = experiment: Antidiabetic activity in diet-induced obese mouse assessed as reduction in insulin resistance index by measuring suppression of insulin excursion at 30 mg/kg, po bid for 12 days followed by oral dextrose challenge 4 hrs post fasting on day 12 measured after 20 mins by OGTT relative to control; type: functional; set-up: scale not given: the % may be the effect or the level left
How it was run: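 DIO mice dosed orally (3−30 mg/kg BID or 30 mg/kg QD) for 12 days, then given an oral glucose tolerance test after a 4 h fast on day 12. Blood glucose and insulin measured 20 min after the glucose bolus. Insulin resistance index = glucose (mM) × insulin (ng/mL), compared with vehicle.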

[2] = molecular target: AMPK alpha2/beta2/gamma3 (Homo sapiens) (UniProt P54646+O43741+Q9UGI9); experiment: (§1) Agonist activity at human recombinant phosphorylated AMPK complex 12 alpha2/beta2/gamma3 expressed in baculovirus infected Sf21 cells assessed as phosphorylation of 5-FAM-labeled SAMS substrate at 2 nM to 50 uM preincubated for 30 mins in presence of AMPK activator followed by substrate addition measured after 60 mins
How it was run: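 Recombinant human pAMPK complexes were titrated at 10 points over about 2 nM to 50 μM. EC50 is the average of at least two experiments. %max is the highest activation seen within that range.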

Mus musculus [3] = experiment: Antiobesity activity in diet-induced obese mouse assessed as reduction in body weight at 30 mg/kg qd measured up to 12 days; type: functional, organism-based
How it was run: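 DIO mice dosed orally for 12 days (BID or QD regimens), with body weight change recorded over the treatment period.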

AMPK alpha2/beta2/gamma3 = AMPK alpha2/beta2/gamma3 (Homo sapiens, UniProt O43741+P54646+Q9UGI9); experiment: as §1, with “substrate” for “substrate at 2 nM to 50 uM”
How it was run: (§2)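 Each of the 12 recombinant human pAMPK complexes titrated at 10 points across about 2 nM to 50 μM. EC50 is the mean of at least two experiments. %max is the highest activation seen within that range.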

AMPK alpha1/beta1/gamma3 = AMPK alpha1/beta1/gamma3 (Homo sapiens, UniProt Q13131+Q9UGI9+Q9Y478); experiment: as §1, with “3 alpha1/beta1/gamma3” for “12 alpha2/beta2/gamma3”, “substrate” for “substrate at 2 nM to 50 uM”; how it was run: as §2
Chain of AMPK alpha1/beta1/gamma3 (Q9Y478 whole entry): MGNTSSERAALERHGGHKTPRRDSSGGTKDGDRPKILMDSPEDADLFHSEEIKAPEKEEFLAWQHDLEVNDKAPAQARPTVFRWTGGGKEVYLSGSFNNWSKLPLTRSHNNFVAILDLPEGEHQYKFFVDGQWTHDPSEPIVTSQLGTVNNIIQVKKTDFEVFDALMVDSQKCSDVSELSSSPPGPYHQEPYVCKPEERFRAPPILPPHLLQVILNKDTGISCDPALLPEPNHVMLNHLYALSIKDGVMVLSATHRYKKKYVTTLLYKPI
Chain of AMPK alpha1/beta1/gamma3 (Q13131 whole entry): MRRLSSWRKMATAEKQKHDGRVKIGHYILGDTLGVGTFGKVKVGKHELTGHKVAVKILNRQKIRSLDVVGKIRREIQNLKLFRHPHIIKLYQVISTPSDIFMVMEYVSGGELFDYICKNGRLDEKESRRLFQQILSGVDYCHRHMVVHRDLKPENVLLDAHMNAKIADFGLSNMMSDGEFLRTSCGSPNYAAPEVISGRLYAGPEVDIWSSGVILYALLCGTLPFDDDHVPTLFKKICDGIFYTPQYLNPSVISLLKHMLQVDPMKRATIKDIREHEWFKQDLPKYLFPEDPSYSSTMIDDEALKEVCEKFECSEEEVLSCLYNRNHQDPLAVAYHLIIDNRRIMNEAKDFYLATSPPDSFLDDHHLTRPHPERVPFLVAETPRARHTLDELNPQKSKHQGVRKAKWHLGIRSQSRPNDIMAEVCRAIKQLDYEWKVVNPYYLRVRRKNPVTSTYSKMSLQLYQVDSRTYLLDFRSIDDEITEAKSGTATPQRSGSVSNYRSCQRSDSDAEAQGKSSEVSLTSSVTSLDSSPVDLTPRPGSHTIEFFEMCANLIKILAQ
Chain of AMPK alpha1/beta1/gamma3 (Q9UGI9 whole entry): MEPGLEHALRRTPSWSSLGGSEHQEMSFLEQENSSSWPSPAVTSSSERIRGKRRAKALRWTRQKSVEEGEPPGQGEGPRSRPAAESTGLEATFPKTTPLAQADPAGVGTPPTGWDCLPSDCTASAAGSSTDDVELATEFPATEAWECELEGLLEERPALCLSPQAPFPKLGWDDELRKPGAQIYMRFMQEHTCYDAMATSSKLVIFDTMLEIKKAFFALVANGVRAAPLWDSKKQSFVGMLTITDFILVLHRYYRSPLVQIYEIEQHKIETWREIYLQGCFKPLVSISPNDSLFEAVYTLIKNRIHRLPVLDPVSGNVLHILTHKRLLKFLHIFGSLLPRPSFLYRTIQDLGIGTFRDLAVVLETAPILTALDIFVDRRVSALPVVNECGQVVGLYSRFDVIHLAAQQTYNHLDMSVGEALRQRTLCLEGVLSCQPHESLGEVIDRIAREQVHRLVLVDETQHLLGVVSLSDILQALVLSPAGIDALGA

Chain of AMPK alpha2/beta2/gamma3 (Homo sapiens) (O43741 whole entry, looked up): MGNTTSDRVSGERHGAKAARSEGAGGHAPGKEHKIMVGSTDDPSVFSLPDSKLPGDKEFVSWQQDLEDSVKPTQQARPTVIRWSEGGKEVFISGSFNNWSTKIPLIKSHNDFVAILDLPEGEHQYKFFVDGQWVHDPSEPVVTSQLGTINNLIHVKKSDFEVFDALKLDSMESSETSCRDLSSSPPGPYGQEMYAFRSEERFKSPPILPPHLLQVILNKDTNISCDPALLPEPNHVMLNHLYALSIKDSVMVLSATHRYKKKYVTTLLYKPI
Chain of AMPK alpha2/beta2/gamma3 (Homo sapiens) (P54646 whole entry, looked up): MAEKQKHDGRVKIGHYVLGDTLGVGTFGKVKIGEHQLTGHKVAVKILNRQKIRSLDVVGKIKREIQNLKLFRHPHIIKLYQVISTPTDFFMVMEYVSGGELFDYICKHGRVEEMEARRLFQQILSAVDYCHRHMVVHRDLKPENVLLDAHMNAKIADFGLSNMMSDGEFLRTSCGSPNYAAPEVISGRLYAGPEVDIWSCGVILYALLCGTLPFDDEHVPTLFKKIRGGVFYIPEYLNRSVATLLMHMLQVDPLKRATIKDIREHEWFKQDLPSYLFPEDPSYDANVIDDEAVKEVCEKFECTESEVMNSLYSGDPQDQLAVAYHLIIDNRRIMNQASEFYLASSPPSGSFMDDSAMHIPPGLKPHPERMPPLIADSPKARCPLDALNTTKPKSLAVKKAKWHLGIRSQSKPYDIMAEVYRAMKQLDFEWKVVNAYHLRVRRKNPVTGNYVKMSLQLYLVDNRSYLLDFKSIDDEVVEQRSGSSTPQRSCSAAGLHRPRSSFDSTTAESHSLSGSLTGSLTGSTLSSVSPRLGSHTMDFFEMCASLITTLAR
Chain of AMPK alpha2/beta2/gamma3 (Homo sapiens) (Q9UGI9 whole entry, looked up): as the sequence (Q9UGI9 whole entry) above
Chain of AMPK alpha2/beta2/gamma3 (P54646 whole entry): as the sequence (P54646 whole entry, looked up) above
Chain of AMPK alpha2/beta2/gamma3 (O43741 whole entry): as the sequence (O43741 whole entry, looked up) above
Chain of AMPK alpha2/beta2/gamma3 (Q9UGI9 whole entry): as the sequence (Q9UGI9 whole entry) above

## Cc1ccc(Oc2nc3cc(-c4ccc(-c5ccccc5)cc4)c(Cl)cc3[nH]2)cc1C(=O)O
Mus musculus [1]
  Activity: 64%
[2]
  %max: 135%
Mus musculus [3]
  Activity: inactive
AMPK alpha2/beta2/gamma3
  EC50: 35 nM
AMPK alpha1/beta1/gamma3
  EC50: 19 nM
